Rows were chosen to be rich in hits. Some 2.6% of all compounds tested hit in one or more screens of this group.
dFosB act = mouse delta FosB homodimer activation; purified delta FosB, TAMRA-CDK5 oligo fluorescence polarization; percent of positive-control signal above neutral wells; activation, % at 25 µM; 0.99% of 340,000 active;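 active = mean activation above about 17%, with every replicate also reaching it, limit read from the data, passing the limit was not always enough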
XiGFP reactiv = reactivates the inactive X chromosome in mouse fibroblasts; AID 743238; 0.055% of 360,000 active; XiGFP mouse fibroblasts, % GFP-positive cells imaging, 3 d; cells co-treated with 5-aza-dC sensitizer; scaled so ellipticine positive control = 100%; activation, % at 7.58 µM;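 active = mean normalized replicate activation at least 10% and every replicate at or above 10%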;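 note: 0% = median of on-plate neutral control wells and 100% = ellipticine 6 µM median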
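System: 68-5-11 XiGFP fibroblast line | Buffer or medium: DMEM containing 5-aza-dC | Compound: Single point | Times: Compounds 3 days, fix/stain 15 min at room temperature | Benchmarks: Positive control ellipticine, 6 µM final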
rRNA inh HTS = inhibitors of bacterial rRNA selective over humanized ribosomes; AID 720706; GFP signal change (wild-type ribosome), % (no concentration beside the values); E. coli WT GFP vs humanized-ribosome RFP mutants, fluorescence, 24 h; active compounds read low; DMSO median 0, no signal -100; 1.6% of 350,000 active;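 active = significant combined selectivity score with lowered wild-type GFP, culture density cut under 30%, mutant RFP and density less affected; inactive = any of these conditions unmet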
PvdQ acylase = blocks Pseudomonas aeruginosa PvdQ acylase activity | purified PvdQ acylase, fluorescence plate reader | inhibition, % at 10 µM | 0.063% of 340,000 active; in the data active = inhibition above about 30%, passing the limit was not always enough;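 note: 0% = vehicle neutral wells and 100% = reference inhibitor wells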
SR-BI DiI inh = blocks mouse SR-BI lipid uptake from DiI-HDL. 0.96% of 320,000 active. inhibition, % at 12.5 µM. AID 488896. Q61009. ldlA[mSR-BI] CHO cells, DiI-HDL uptake fluorescence, 3 h;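 active = mean replicate inhibition of at least 70% and a set share of replicates each scoring 70 or more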;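 note: 0% = median of neutral control wells and 100% = median of positive control wells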
Target sequence (Q61009 whole entry, looked up): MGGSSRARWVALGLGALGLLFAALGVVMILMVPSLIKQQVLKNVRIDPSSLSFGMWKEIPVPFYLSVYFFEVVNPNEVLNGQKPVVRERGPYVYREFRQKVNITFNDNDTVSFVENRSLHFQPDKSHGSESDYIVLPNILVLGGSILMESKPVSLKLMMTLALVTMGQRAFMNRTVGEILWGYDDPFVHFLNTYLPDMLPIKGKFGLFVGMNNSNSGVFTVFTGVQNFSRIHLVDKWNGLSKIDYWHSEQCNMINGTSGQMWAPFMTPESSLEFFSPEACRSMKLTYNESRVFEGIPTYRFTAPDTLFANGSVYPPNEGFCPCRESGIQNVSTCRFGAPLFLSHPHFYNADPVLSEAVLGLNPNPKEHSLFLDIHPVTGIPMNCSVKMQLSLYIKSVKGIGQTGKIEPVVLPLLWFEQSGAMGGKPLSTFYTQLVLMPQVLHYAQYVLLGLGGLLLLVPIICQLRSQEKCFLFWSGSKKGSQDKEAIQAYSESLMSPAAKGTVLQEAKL
SR-BI DiI-HDL act = activators of SR-BI mediated HDL lipid uptake. CHO ldlA[mSR-BI] cells, DiI-HDL uptake fluorescence, 3 h; 100 = double the neutral-control signal. activation, % at 12.5 µM. 0.096% of 320,000 active. AID 504775;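 active = mean replicate activation of at least 60% and every replicate at or above 60%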;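 note: 0% = median plate neutral-control signal and 100% = twice that signal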
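Test system: SR-BI-overexpressing, LDLR-lacking CHO cells. Measured by: DiI fluorescence, bottom read. Medium: Ham's F12 with 0.5% BSA, HEPES 25 mM, pH 7.4. Timing: 3 h uptake period with compound, 37 °C.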
Active calls of the source: *; ? = inconclusive; · = no result shown.

SMILES	dFosB act	XiGFP reactiv	rRNA inh HTS	PvdQ acylase	SR-BI DiI inh	SR-BI DiI-HDL act
CN1C(=O)c2ccccc2OC1(C)Cc1ccccc1 (stereo unspecified)	-1.3	-0.1	-20.8*	1.8	13.2	-13.2
CCOC(=O)n1cnc2nc(N)nc(SC)c21	2.6	0.2	11.7	-3.0	-9.4	9.4
CCOC(=O)c1sc(-c2ccccc2)cc1NC(=O)Nc1ccc([N+](=O)[O-])cc1	-2.4	-0.1	·	13.4	78.0*	-78.0
CCOC(=O)c1cc(C(C)(C)C)nc(SC)c1C#N	-8.8	-0.2	2.4	-9.6	-0.3	0.3
COc1ccc(NS(=O)(=O)c2cc(NC(=O)c3cc(F)c(F)cc3Cl)ccc2N2CCOCC2)cc1	20.7*	0.1	4.1	-0.7	22.6	-22.6
CC(c1cccs1)N(Cc1ccco1)C(=S)Nc1ccccc1Cl (stereo unspecified)	-2.9	-0.2	-19.6*	-13.6	20.1	-20.1
CCCCNC(=O)c1cc(C)nc2ccccc12	-1.0	0.1	6.0	-3.0	4.8	-4.8
O=C(NC(=S)Nc1nc(-c2ccccc2)cs1)c1cccnc1	1.3	0.0	·	-8.3	42.1	-42.1
CC1CCN(S(=O)(=O)c2ccc(NC(=O)[C@@H]3CCCN3C(=O)c3cccs3)cc2)CC1	3.0	0.1	0.7	5.8	-17.3	17.3
CC(=O)c1cccc(N=Nc2c(-c3ccccc3)[nH]n(-c3ccccc3)c2=O)c1	-3.4	0.1	6.5	-9.4	100.1*	-100.1
O=C(/C=C/c1ccco1)NC(=S)Nc1nc(-c2ccc3ccccc3c2)cs1	-3.4	0.0	7.4	-3.1	41.1	-41.1
O=C(NCC1CCN(C(=O)C(=O)c2cc3ccccc3o2)CC1)c1ccc2c(c1)OCO2	·	0.0	-32.0	·	·	·
O=S(=O)(SC1=NCCN1)c1ccccc1	1.8	0.2	0.6	-6.4	16.6	-16.6
CCN(CC(=O)Nc1c(F)cccc1F)C(=O)Cc1ccc2c(c1)CCC2	-6.2	0.5	-1.1	7.5	-0.4	0.4
Cc1nnc(SCc2ccccc2)nc1/C=C/NOCc1ccc(Cl)cc1Cl	-8.8	·	·	-10.4	0.7	-0.7
CO[C@@H]1CN(C)C(=O)c2cc(NC(=O)C3CCC3)ccc2OC[C@@H](C)N(Cc2cccnc2)C[C@H]1C	·	-0.1	-2.6	·	·	·
Cc1cc(C(=O)OCC(=O)NC(C)c2ccccc2)c(C)o1 (stereo unspecified)	-4.4	0.0	12.2	-10.9	0.9	-0.9
N=c1c(-c2nc3ccccc3[nH]2)cc(C(=O)c2ccco2)nn1-c1ccccc1	9.5	0.1	13.2	-10.4	72.8*	-72.8
Brc1ccc(CNc2ccc3ncccc3c2)cc1	-6.3	0.2	-29.0*	-10.4	20.8	-20.8
COc1cc(OC)cc(C(=O)Nc2ccc3c(c2)COC3=O)c1	-5.6	·	·	-14.8	53.3	-53.3
Cc1cccc(OCCSc2nc3ccccc3n2CC(=O)O)c1	0.6	0.7	4.4	-8.5	20.0	-20.0
Cc1nc2cc(-c3ccccc3)nn2c(C)c1CCC(=O)NC(C)c1ccc2c(c1)OCCO2 (stereo unspecified)	-11.0	0.2	-11.8	-0.5	77.0*	-77.0
CCN1CCc2c(OCc3ccccc3)cccc2C1=O	-9.2	0.0	-14.2	-4.2	80.1*	-80.1
COc1ccccc1C(=O)NC(CCSC)C(=O)NNC(=O)c1ccccc1O (stereo unspecified)	-7.3	0.0	-12.1	3.3	75.7*	-75.7
Cc1cccc2cc(-c3nc4c(C)cccn4c3NCc3ccco3)c(=O)[nH]c12	-2.4	·	·	-17.1	-8.1	8.1
SMILES	dFosB act	XiGFP reactiv	rRNA inh HTS	PvdQ acylase	SR-BI DiI inh	SR-BI DiI-HDL act
NS(=O)(=O)c1cccc(NC(=O)CSc2nnc(-c3ccccc3F)n2C2CC2)c1	-11.9	-0.1	-29.2*	-3.4	1.6	-1.6
Cc1ccc(CSc2nnc3c(n2)OC2(Nc4ccccc4-3)C(=O)Nc3ccc(F)cc32)cc1 (stereo unspecified)	-0.2	·	-14.8	-9.9	11.8	-11.8
CCOC(=O)CC1(c2ccc(OC)c(OC)c2)C(=O)c2ccccc2C1=O	-0.8	0.0	-26.9*	-14.1	-5.9	5.9
O=C1CCC/C(=N\NC(=O)c2ccc(CSc3cccc4cccnc34)cc2)C1	-13.1	-0.1	-20.6*	-12.3	24.9	-24.9
CC(C)NC(=O)c1[nH]nc2c1CCc1ccccc1-2	-6.2	·	·	19.9	-41.7	41.7
CCN(CC)C(=O)COc1ccc(-c2nnc(Nc3ccc(OC)c(C(=O)NC)c3)c3ccccc23)cc1	-15.8	0.0	·	8.4	86.7*	-86.7
Nc1c(C(=O)Nc2ccccc2)sc2ncc([N+](=O)[O-])cc12	·	0.0	22.9	·	·	·
O=C(N/N=C(\Cc1ncc[nH]1)c1ccccc1)c1ccncc1	0.9	0.0	-34.9	14.9	17.7	-17.7
O=C(OCn1ncc(Br)c(Br)c1=O)c1ccc(F)cc1	-10.4	·	·	-8.6	·	·
Cc1c(CC(Cl)(Cl)Cl)c2c(n1O)CC(C)(C)CC2=O	-6.4	0.1	-31.6*	-8.6	-20.7	20.7
COc1ccc(CC(=O)Nc2cccc(-c3ccc4nnc(C)n4n3)c2)cc1	72.7*	-0.1	-25.2	-6.7	·	·
N#Cc1ccc(-c2ccc3c(c2)[C@@H]2[C@@H](CCN2S(=O)(=O)c2cccc(F)c2)[C@H](CO)N3)cc1	·	0.0	-8.9	·	·	·
COc1ccc2c(=O)c3c(=O)n(Cc4ccco4)c(-c4cc(OC)c(OC)c(OC)c4)nc3oc2c1	-11.0	·	·	6.5	73.9*	-73.9
CCNC(=S)N/N=C/c1cn(Cc2ccc(F)cc2)c2ccccc12	-0.5	4.6	·	-7.8	69.4	-69.4
O=[N+]([O-])c1cccnc1N1CCN(c2ccc(F)cc2)CC1	-3.7	0.0	-32.5*	-7.4	-116.1	?
O=C(CCCN1C(=O)/C(=C\c2ccccc2)SC1=S)N1CCOCC1	-1.0	0.1	-21.1*	2.3	-2.0	2.0
CC(=O)Nc1nc2cc3c(cc2s1)OCCO3	2.7	0.0	-6.4	7.0	-14.6	14.6
CCNC(=O)/C(C#N)=C/c1c(N(Cc2ccccc2)Cc2ccccc2)nc2ccccn2c1=O	-0.2	-0.1	-17.9*	11.0	-11.9	11.9
COc1ccc(CCNC(=O)c2ccc(CNS(=O)(=O)c3ccc(C(C)(C)C)cc3)cc2)cc1OC	0.5	0.5	·	7.9	65.2	-65.2
Cc1c(CC(=O)O)c(=O)oc2cc3occ(-c4ccccc4)c3cc12	-15.8	0.3	-19.0*	-5.0	-19.9	19.9
CCCN(C)C[C@H]1OCCCC[C@@H](C)Oc2ccc(NS(=O)(=O)c3ccc(F)cc3)cc2C(=O)N([C@@H](C)CO)C[C@@H]1C	·	-0.1	-0.9	·	·	·
C=CCNC(=O)c1ccc2c3n(nc2c1)-c1ccc(Cl)cc1CO3	-1.4	-0.1	-13.9	-5.1	60.1	-60.2

High-throughput results (PubChem BioAssay)
